In ChEMBL document CHEMBL1671768, “In vitro activity of pyronaridine against multidrug-resistant Plasmodium falciparum and Plasmodium vivax” (Antimicrob Agents Chemother, 2010):

Tests used:
Type in all cases: functional, organism-based
Plasmodium falciparum [1] = assay: Antimalarial activity against Plasmodium falciparum at the ring stage infected in human erythrocytes assessed as growth inhibition by microscopic analysis using giemsa staining
Plasmodium falciparum [2] = assay: Antimalarial activity against Plasmodium falciparum trophozoites infected in human erythrocytes assessed as growth inhibition by microscopic analysis using giemsa staining
How it was run: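 Fresh field isolates from uncomplicated malaria patients in Papua, with leukocytes removed on CF11. Cells were kept at 2% hematocrit in RPMI 1640 + 10% AB+ human serum on predosed plates with 11 two-fold drug dilutions, in a candle jar at 37.5°C for 21–46 h. Harvest was when >40% of control rings reached schizont.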

Plasmodium vivax [3] = assay: Antimalarial activity against Plasmodium vivax trophozoites infected in human erythrocytes assessed as growth inhibition by microscopic analysis using giemsa staining
How it was run: (§1)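 P. vivax field isolates from Papuan patients, leukocyte-depleted on CF11, were placed in McCoy's 5A + 20% AB+ serum at 2% hematocrit. Plates held 11 two-fold drug dilutions, incubated in a candle jar at 37.5°C until >40% of control rings were mature schizonts. Giemsa thick films were read for schizonts (≥5 chromatin dots/200 parasites) relative to control. IC50 used an inhibitory sigmoid Emax model, accepting fits with Emax/E0 within 15%.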

Plasmodium falciparum [4] = assay: Antimalarial activity against Plasmodium falciparum infected in human erythrocytes assessed as growth inhibition by microscopic analysis using giemsa staining
Plasmodium vivax [5] = assay: Antimalarial activity against Plasmodium vivax infected in human erythrocytes assessed as growth inhibition by microscopic analysis using giemsa staining; how it was run: as §1
Plasmodium vivax [6] = assay: Antimalarial activity against Plasmodium vivax with >50% parasites at ring stage infected in human erythrocytes assessed as growth inhibition after 30 to 50 hrs by microscopic analysis using giemsa staining
How it was run: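 Post hoc subset of P. vivax isolates with >50% ring stage at enrollment and assay duration of 30–50 h. Culture was in McCoy's 5A + 20% AB+ serum, 2% hematocrit, 11 two-fold drug dilutions, candle jar, 37.5°C.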

Plasmodium vivax [7] = assay: Antimalarial activity against Plasmodium vivax at the ring stage infected in human erythrocytes assessed as growth inhibition by microscopic analysis using giemsa staining; how it was run: as §1

| SMILES | IC50 (Plasmodium falciparum [1]) | IC50 (Plasmodium falciparum [2]) | IC50 (Plasmodium vivax [3]) | IC50 (Plasmodium falciparum [4]) | IC50 (Plasmodium vivax [5]) | IC50 (Plasmodium vivax [6]) | IC50 (Plasmodium vivax [7]) |
| --- | --- | --- | --- | --- | --- | --- | --- |
| CCN(CC)Cc1cc(Nc2ccnc3cc(Cl)ccc23)ccc1O | 8.1 nM | 12.6 nM | 25.2 nM | 5.7 nM | 14 nM | 12 nM | – |
| C[C@H]1[C@H](OC(=O)CCC(=O)O)O[C@@H]2O[C@@]3(C)CC[C@H]4[C@H](C)CC[C@@H]1[C@@]24OO3 [ARTESUNATE] | – | – | – | 0.68 nM | 1.03 nM | 1.27 nM | – |
| CCN(CC)CCCC(C)Nc1ccnc2cc(Cl)ccc12 (stereo not given) [CHLOROQUINE] | – | – | 2430 nM | – | 142 nM | – | 49.2 nM |
| OC(c1cc(C(F)(F)F)nc2c(C(F)(F)F)cccc12)C1CCCCN1 (stereo not given) [MEFLOQUINE] | – | 8.5 nM | – | – | 12.1 nM | 8 nM | 7.9 nM |
| Clc1ccc2c(N3CCN(CCCN4CCN(c5ccnc6cc(Cl)ccc56)CC4)CC3)ccnc2c1 [PIPERAQUINE] | 11.8 nM | 77.2 nM | 21.7 nM | 17.1 nM | 24.8 nM | 19.6 nM | 14 nM |
| COc1ccc2nc3cc(Cl)ccc3c(Nc3cc(CN4CCCC4)c(O)c(CN4CCCC4)c3)c2n1 [PYRONARIDINE] | 1.6 nM | 8 nM | 4.7 nM | 1.92 nM | 2.58 nM | 2.4 nM | 2.5 nM |
